From ChEMBL document CHEMBL3085749, “Design, optimization, and biological evaluation of novel keto-benzimidazoles as potent and selective inhibitors of phosphodiesterase 10A (PDE10A)” (J Med Chem, 2013)

Legend:
Format in all cases: ADME, organism-based
[1] = Oral bioavailability in Sprague-Dawley rat at 10 mg/kg by LC-MS/MS analysis; conditions: in vivo
Summary of the method: (§1)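 Fed male Sprague−Dawley rats. Vehicle for iv was 100% DMSO; for po and ip it was 1% Tween and 2% HPMC with methanesulfonic acid, pH 2.2. Reported parameters are Cl (L/h/kg), Vss (L/kg), AUC (μM·h), T1/2 (h) and %F.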

[2] = AUC in Sprague-Dawley rat at 10 mg/kg, po by LC-MS/MS analysis; parameters: dose 10 mg/kg, route oral; conditions: plasma; summary of the method: as §1
[3] = AUC in Sprague-Dawley rat at 2 mg/kg, iv by LC-MS/MS analysis; parameters: dose 2 mg/kg, route intravenous; conditions: plasma
[4] = Volume of distribution at steady state in Sprague-Dawley rat at 2 mg/kg, iv by LC-MS/MS analysis; parameters: dose 2 mg/kg, route intravenous; conditions: in vivo, read-out: Vdss
[5] = AUC in Sprague-Dawley rat at 5 mg/kg, po by LC-MS/MS analysis; parameters: dose 5 mg/kg, route oral; conditions: plasma
[6] = Oral bioavailability in Sprague-Dawley rat at 5 mg/kg by LC-MS/MS analysis; conditions: in vivo

| bioavailability [1] | AUC [2] | AUC [3] | Vd [4] | AUC [5] | bioavailability [6] | SMILES |
| --- | --- | --- | --- | --- | --- | --- |
| 52% | 11.7 µM·h | 4.5 µM·h | 1.28 L/kg |  |  | O=C(c1ccc(Oc2nccnc2N2CCC(O)CC2)cc1)c1nc2ccccc2[nH]1 |
|  |  | 62.1 µM·h | 0.165 L/kg | 79.2 µM·h | 56% | CC(=O)N1CCN(c2nccnc2Oc2ccc(C(=O)c3nc4ccccc4[nH]3)cc2)CC1 |
